Measured values as given in ChEMBL document CHEMBL4622930, “Synthesis and biological evaluation of novel isothiazoloquinoline quinone analogues” (Bioorg Med Chem Lett, 2020).

What was measured:
[1] = tested on: MDA-MB-231; experiment: Antiproliferative activity against human MDA-MB-231 cells assessed as reduction in cell viability measured after 48 hrs MTT assay; type: functional, cell-based; details: MDA-MB-231, 48 h
Method in brief: (§1)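 Cells (MDA-MB-231, MCF-7, MCF-10A, HT-29, A549) exposed to compounds for 48 h, then viability read by MTT. IC50 is the concentration giving 50% inhibition of viability. Means ± SD of three independent experiments.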

[2] = tested on: MCF7; experiment: Antiproliferative activity against human MCF7 cells assessed as reduction in cell viability measured after 48 hrs MTT assay; type: functional, cell-based; details: MCF7, 48 h; method in brief: as §1
[3] = tested on: HT-29; experiment: Antiproliferative activity against human HT-29 cells assessed as reduction in cell viability measured after 48 hrs MTT assay; type: functional, cell-based; details: HT-29, 48 h; method in brief: as §1
[4] = tested on: A549; experiment: Antiproliferative activity against human A549 cells assessed as reduction in cell viability measured after 48 hrs MTT assay; type: functional, cell-based; details: A549, 48 h; method in brief: as §1
[5] = tested on: MCF-10A; experiment: Cytotoxicity against human MCF10A cells assessed as reduction in cell viability measured after 48 hrs MTT assay; type: cell-based; method in brief: as §1
[6] = biological target: NAD(P)H dehydrogenase [quinone] 1 (Homo sapiens) (UniProt P15559); experiment: Substrate activity at human NQO1 assessed as amount of NADH oxidation assessed per umol NQO1
Method in brief: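 Quinones at 20 μM coincubated with NADH with and without human NQO1. Rate of NADH oxidation measured.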

[7] = tested on: A549; experiment: Induction of apoptosis in human A549 cells assessed as live cells at 2 uM measured after 24 hrs by annexinV-FITC/propidium iodide staining based flow cytometry (reference value: 95.5 %); type: functional
[8] = tested on: A549; experiment: Induction of apoptosis in human A549 cells assessed as early apoptotic cells at 2 uM measured after 24 hrs by annexinV-FITC/propidium iodide staining based flow cytometry (reference value: 0.25 %); type: functional
[9] = tested on: A549; experiment: Induction of apoptosis in human A549 cells assessed as late apoptotic cells at 2 uM measured after 24 hrs by annexinV-FITC/propidium iodide staining based flow cytometry (reference value: 3.70 %); type: functional
[10] = tested on: A549; experiment: Induction of apoptosis in human A549 cells assessed as necrotic cells at 2 uM measured after 24 hrs by annexinV-FITC/propidium iodide staining based flow cytometry (reference value: 0.54 %); type: functional
[11] = tested on: A549; experiment: Induction of ROS generation in human A549 cells at 2 uM measured after 24 hrs by DCFH-DA probe based flow cytometry (reference value: 4.92 %); type: functional
[12] = tested on: A549; experiment: Induction of apoptosis in human A549 cells assessed as live cells at 1 uM measured after 24 hrs by annexinV-FITC/propidium iodide staining based flow cytometry (reference value: 95.5 %); type: functional
[13] = tested on: A549; experiment: Induction of apoptosis in human A549 cells assessed as early apoptotic cells at 1 uM measured after 24 hrs by annexinV-FITC/propidium iodide staining based flow cytometry (reference value: 0.25 %); type: functional
[14] = tested on: A549; experiment: Induction of apoptosis in human A549 cells assessed as late apoptotic cells at 1 uM measured after 24 hrs by annexinV-FITC/propidium iodide staining based flow cytometry (reference value: 3.70 %); type: functional
[15] = tested on: A549; experiment: Induction of apoptosis in human A549 cells assessed as necrotic cells at 1 uM measured after 24 hrs by annexinV-FITC/propidium iodide staining based flow cytometry (reference value: 0.54 %); type: functional
[16] = tested on: A549; experiment: Induction of apoptosis in human A549 cells measured after 24 hrs by annexinV-FITC/propidium iodide staining based flow cytometry; type: functional, cell-based
[17] = tested on: A549; experiment: Potency index, ratio of BBI608 activity to test compound activity for induction of apoptosis in human A549 cells measured after 24 hrs by annexinV-FITC/propidium iodide staining based flow cytometry; type: functional
Method in brief: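 A549 cells given test compound or BBI608, each at 2 μM, for 24 h, then stained with Annexin V-FITC/propidium iodide for 15 min. Apoptosis rate by flow cytometry; the ratio compares rates at the same concentration.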

[18] = biological target: Signal transducer and activator of transcription 3 (Homo sapiens) (UniProt P40763); experiment: Inhibition of STAT3 phosphorylation in human MDA-MB-231 cells measured after 2 hrs by Western blot analysis; type: cell-based
Method in brief: (§2)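 MDA-MB-231 cells incubated for 2 h with test compound at 2, 4 or 8 μM, or with DMSO vehicle. Phospho-STAT3 and total STAT3 detected by western blot.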

[19] = tested on: MDA-MB-231; experiment: Effect on total STAT3 level in human MDA-MB-231 cells at 2 to 8 uM measured after 2 hrs by Western blot analysis; type: cell-based; details: mda-mb-231, 2 h; method in brief: as §2
[20] = tested on: A549; experiment: Induction of ROS generation in human A549 cells at 2 uM measured after 24 hrs by DCFH-DA probe based flow cytometry relative to BBI608; type: functional

Sequence of NAD(P)H dehydrogenase [quinone] 1 (Homo sapiens) (P15559 whole entry): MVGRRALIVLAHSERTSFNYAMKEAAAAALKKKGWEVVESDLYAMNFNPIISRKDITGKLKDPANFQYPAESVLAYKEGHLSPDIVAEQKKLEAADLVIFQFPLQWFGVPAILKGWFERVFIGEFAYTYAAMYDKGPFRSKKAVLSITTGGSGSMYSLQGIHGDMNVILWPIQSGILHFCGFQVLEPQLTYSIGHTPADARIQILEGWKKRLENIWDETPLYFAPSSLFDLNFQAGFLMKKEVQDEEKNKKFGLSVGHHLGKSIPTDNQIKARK
Sequence of Signal transducer and activator of transcription 3 (Homo sapiens) (P40763 whole entry): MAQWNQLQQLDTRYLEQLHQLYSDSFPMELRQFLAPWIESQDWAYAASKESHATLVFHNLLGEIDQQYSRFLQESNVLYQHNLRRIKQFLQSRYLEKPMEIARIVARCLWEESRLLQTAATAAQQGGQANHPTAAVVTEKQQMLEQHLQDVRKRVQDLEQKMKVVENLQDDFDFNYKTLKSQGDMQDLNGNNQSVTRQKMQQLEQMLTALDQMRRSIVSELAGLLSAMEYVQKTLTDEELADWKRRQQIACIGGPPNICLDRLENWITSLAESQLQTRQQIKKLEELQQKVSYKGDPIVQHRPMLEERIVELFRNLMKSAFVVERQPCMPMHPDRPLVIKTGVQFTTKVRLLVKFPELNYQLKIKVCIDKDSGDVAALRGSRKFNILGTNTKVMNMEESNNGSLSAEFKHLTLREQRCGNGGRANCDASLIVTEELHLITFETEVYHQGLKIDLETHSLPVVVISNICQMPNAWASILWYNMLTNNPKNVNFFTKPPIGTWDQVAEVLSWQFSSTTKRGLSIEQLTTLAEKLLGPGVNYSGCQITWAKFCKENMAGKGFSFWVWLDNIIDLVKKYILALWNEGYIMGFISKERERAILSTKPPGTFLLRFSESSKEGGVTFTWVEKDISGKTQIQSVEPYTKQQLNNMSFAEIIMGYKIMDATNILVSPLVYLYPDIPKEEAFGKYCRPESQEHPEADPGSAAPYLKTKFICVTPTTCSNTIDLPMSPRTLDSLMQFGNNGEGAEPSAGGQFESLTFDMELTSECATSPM

SMILES	IC50 [1] [µM]	IC50 [2] [µM]	IC50 [3] [µM]	IC50 [4] [µM]	IC50 [5] [µM]	Activity [6] [µmol/min]	Activity [7] [%]	Activity [8] [%]	Activity [9] [%]	Activity [10] [%]	Activity [11] [%]	Activity [12] [%]	Activity [13] [%]	Activity [14] [%]	Activity [15] [%]	Activity [16]	Ratio [17]	inhibition [18]	Activity [19]	Ratio [20]
CCc1nsc2c1C(=O)c1ncccc1C2=O	1.53	0.36	0.91	1.38	0.17	91.8	–	–	–	–	–	–	–	–	–	–	–	–	–	–
CCc1nsc2c1C(=O)c1ccccc1C2=O	2.59	2.34	2.92	0.7	1.13	122	–	–	–	–	–	–	–	–	–	–	–	–	–	–
COc1ccc(-c2nsc3c2C(=O)c2cccnc2C3=O)cc1	0.73	1.82	40	2.77	1.96	209	–	–	–	–	–	–	–	–	–	–	–	–	–	–
Cc1nsc2c1C(=O)c1cccnc1C2=O	0.23	0.64	3.03	1.69	0.88	180	–	–	–	–	–	–	–	–	–	–	–	–	–	–
CCc1nsc2c1C(=O)c1cccnc1C2=O	0.34	1.11	2.06	1.51	0.59	28.4	–	–	–	–	–	–	–	–	–	–	–	–	–	–
CCc1nsc2c1C(=O)c1c(O)cccc1C2=O	2.72	0.71	1.66	1.38	3.06	97.2	–	–	–	–	–	–	–	–	–	–	–	–	–	–
COc1ccc(-c2nsc3c2C(=O)c2cccc(O)c2C3=O)cc1	1.46	1.41	3.88	4.8	1.51	38.9	–	–	–	–	–	–	–	–	–	–	–	–	–	–
CCc1nsc2c1C(=O)c1cccc(O)c1C2=O	5.81	3.31	3.8	2.83	3.02	112	–	–	–	–	–	–	–	–	–	–	–	–	–	–
COc1ccc(-c2nsc3c2C(=O)c2cccc(OC)c2C3=O)cc1	> 40	> 40	> 40	> 40	> 40	18	–	–	–	–	–	–	–	–	–	–	–	–	–	–
CC(=O)c1cc2c(o1)C(=O)c1ccccc1C2=O [NAPABUCASIN]	1.29	0.63	0.14	6.69	0.54	170	94.4	0.16	4.98	0.45	23.5	–	–	–	–	–	–	–	–	–
O=C1c2ncccc2C(=O)c2c(-c3ccccc3)nsc21	0.4	0.26	1.2	0.81	0.88	174	–	–	–	–	–	–	–	–	–	–	–	–	–	–
O=C1c2cccnc2C(=O)c2c(-c3ccccc3)nsc21	0.66	0.46	2.03	1.35	0.17	175	–	–	–	–	–	–	–	–	–	–	–	–	–	–
Cc1nsc2c1C(=O)c1c(O)cccc1C2=O	1.67	0.92	1.62	1.96	0.92	122	–	–	–	–	–	–	–	–	–	–	–	–	–	–
O=C1c2ccccc2C(=O)c2c(-c3ccccc3)nsc21	10.3	> 40	18.8	27.5	17.6	5.59	–	–	–	–	–	–	–	–	–	–	–	–	–	–
Cc1nsc2c1C(=O)c1cccc(O)c1C2=O	2.67	1.58	1.41	1.36	1.37	122	–	–	–	–	–	–	–	–	–	–	–	–	–	–
Cc1nsc2c1C(=O)c1ncccc1C2=O	0.26	0.31	1.52	3.28	0.13	219	84.8	0.33	13.4	1.49	57.5	92.7	0.17	6.53	0.59	Dose-dependent effect	2.5	Dose-dependent effect	Non-Toxic	3
COc1ccc(-c2nsc3c2C(=O)c2c(OC)cccc2C3=O)cc1	> 40	> 40	> 40	> 40	> 40	8.75	–	–	–	–	7.19	–	–	–	–	–	–	–	–	–
Cc1nsc2c1C(=O)c1ccccc1C2=O	1.65	4.09	2.67	1.71	1.11	68	–	–	–	–	–	–	–	–	–	–	–	–	–	–
COc1ccc(-c2nsc3c2C(=O)c2ccccc2C3=O)cc1	35.2	37.5	36.8	> 40	29.3	7.29	–	–	–	–	–	–	–	–	–	–	–	–	–	–
COc1cccc2c1C(=O)c1snc(-c3ccccc3)c1C2=O	22	12.1	28.8	> 40	24.6	14.6	–	–	–	–	–	–	–	–	–	–	–	–	–	–
